In ChEMBL document CHEMBL2203076, “Kandenols A-E, eudesmenes from an endophytic Streptomyces sp. of the mangrove tree Kandelia candel” (2012):
Values after ≈ are worked out from the molar mass of the structure shown.

Tests used:
Assay type in all cases: functional
Enterococcus faecalis = assay: Antimicrobial activity against vancomycin-resistant Enterococcus faecalis 1528 R10 by broth microdilution method
In short: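 MIC read-out by standard broth microdilution against E. faecalis 1528 R10, run in the same panel as Bacillus subtilis ATCC 6633 and Mycobacterium vaccae IMET 10670.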

Bacillus subtilis = assay: Antimicrobial activity against Bacillus subtilis ATCC 6633 by broth microdilution method
Mycolicibacterium vaccae = assay: Antimicrobial activity against Mycobacterium vaccae ATCC IMET 10670 by broth microdilution method

Row | Structure (SMILES) | MIC (Enterococcus faecalis) [µg/mL] | MIC (Bacillus subtilis) [µg/mL] | MIC (Mycolicibacterium vaccae) [µg/mL]
1 | CC1=CC(=O)C[C@]2(C)C[C@@H](O)[C@H](C(C)(C)O)C[C@@H]12 (relative stereo) [KANDENOL A] | > 100 | 50 (≈ 198 µM) | 12.5 (≈ 49.5 µM)
2 | CC1=CC(=O)C[C@]2(C)C[C@@H](O)[C@H](C(C)(C)O)C[C@@]12O (relative stereo) [KANDENOL B] | > 100 | 50 (≈ 186 µM) | 12.5 (≈ 46.6 µM)
3 | O=C(O)c1cn(C2CC2)c2cc(N3CCNCC3)c(F)cc2c1=O [CIPROFLOXACIN] | 0.78 (≈ 2.35 µM) | < 0.05 | 0.1 (≈ 0.302 µM)
4 | CC1=CC(=O)C[C@]2(C)C[C@@H](O)[C@H](C(C)(C)O)C[C@@]12OO [KANDENOL C] | > 100 | > 100 | 12.5 (≈ 44 µM)
5 | CC1=CC(=O)C[C@]2(C)CC[C@H](C(C)(C)O)C[C@@]12OO [KANDENOL D] | > 100 | 50 (≈ 186 µM) | 25 (≈ 93.2 µM)
6 | CC1=CC(=O)C[C@]2(C)C[C@@H](O)[C@@H]3C[C@@]12OC3(C)C [KANDENOL E] | > 100 | 50 (≈ 200 µM) | 12.5 (≈ 49.9 µM)
